Key:
[1] = melting temperature; fluorescence melt of hairpins on a sequencing array, two-state fit, raised by 9.35 °C to match UV melts; details: sodium 0.088 M
Summary of the method: (§1)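 Folding enthalpy and melting temperature were estimated with bootstrapped two-state fits and combined across four replicates by inverse-variance weighting, with fitted temperatures raised by 9.35 °C to match UV melts. The data were Cy3 fluorescence of library hairpins, with annealed Cy3 and quencher oligos, on a sequenced MiSeq flow cell in 50 mM Na-HEPES pH 8.0, 25 mM NaCl, imaged in 2.5 °C steps up to 60 °C and normalised to pre-quench Cy3 and control constructs.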

[2] = folding enthalpy; higher = less favourable; fluorescence melt of hairpins on a sequencing array, two-state fit; details: sodium 0.088 M
Summary of the method: as §1

| Sequence | Tm [1] | folding enthalpy [2] |
| --- | --- | --- |
| GTCTCTGGAAACGGAGAC (((((.(....).))))) | 50.8 °C | -34.7 kcal/mol |
| GTCTCTTCGAAAGAAGAC (((..(((....)))))) | 32 °C | -9.3 kcal/mol |
| GTCTGAGGAAACTCAGGC (.(((((....))))).) | 49.5 °C | -32.2 kcal/mol |
| GTCTGCGAAAGCAAAGAC ((((((....)))..))) | 50.1 °C | -19.1 kcal/mol |
| GTCTGCGAAAGCAACGAC ((((((....)))..))) | 44.9 °C | -13.1 kcal/mol |
| GTCTGCGAAAGCAAGGAC ((((((....)))..))) | 43.2 °C | -17.5 kcal/mol |
| GTCTGCGAAAGCAATGAC ((((((....)))..))) | 39.3 °C | -16.8 kcal/mol |
| GTCTGCGAAAGCACGGAC ((((((....)))..))) | 38.9 °C | -15.2 kcal/mol |
| GTCTGCGGAAACGTGGAC (((..((....))..))) | 47.5 °C | -32.4 kcal/mol |
| GTCTGCTCGAAAGAGGAC (((..(((....)))))) | 31.3 °C | -18.1 kcal/mol |
| GTCTGGAAACAGAC (((((....))))) | 52.4 °C | -27.8 kcal/mol |
| GTCTGGCGAAAGCCCGAC (((.(((....))).))) | 52.2 °C | -25.7 kcal/mol |
| GTCTGGGGAAACCTGGAC (((..((....))..))) | 41 °C | -23.9 kcal/mol |
| GTCTGTCGAAAGACGGAC (((.(((....))).))) | 63.2 °C | -36.6 kcal/mol |
| GTCTGTCGAAAGACTGAC (((.(((....))).))) | 54.4 °C | -39.4 kcal/mol |
| GTCTTACCGAAAGGTGAC (((..(((....)))))) | 35.7 °C | -13.9 kcal/mol |
| GTCTTACGAAAGTAGAC (((.(((....)))))) | 43.4 °C | -23.8 kcal/mol |
| GTCTTAGCGAAAGCTGAC (((..(((....)))))) | 39 °C | -14.9 kcal/mol |
| GTCTTAGGAAACTAGGAC (((.(((....))).))) | 38.4 °C | -33.8 kcal/mol |
| GTCTTCCGAAAGGAGGAC (((.(((....))).))) | 54.5 °C | -38.2 kcal/mol |
| GTCTTCGAAAGAAAGGAC ((((((....)))..))) | 26.7 °C | -10.7 kcal/mol |
| GTCTTCGAAAGAAGGGAC ((((((....)))..))) | 32.9 °C | -14.1 kcal/mol |
| GTCTTCGAAAGAATTGAC ((((((....)))..))) | 26.2 °C | -10.7 kcal/mol |

| Sequence | Tm [1] | folding enthalpy [2] |
| --- | --- | --- |
| GTCTTCGGAAACGAAGGC (.(((((....))))).) | 53.8 °C | -32.9 kcal/mol |
| GTCTTTACGAAAGTAGAC (((..(((....)))))) | 31.8 °C | -17.4 kcal/mol |
| GTCTTTCGAAAGAAGGAC (((.(((....))).))) | 47.4 °C | -31.5 kcal/mol |
| GTCTTTCGAAAGAATGAC (((.(((....))).))) | 45.2 °C | -36.6 kcal/mol |
| GTCTTTGAAAAAAGAC ((((((....)))))) | 48 °C | -31.1 kcal/mol |
| GTCTTTGGAAACAAAGAC (((((((....))))))) | 56.5 °C | -42.3 kcal/mol |
| GTCTTTGGAAACAAGGAC (((.(((....))).))) | 41.5 °C | -31.1 kcal/mol |
| GTCTTTGGAAACAGAGAC ((((.((....)).)))) | 37.3 °C | -26 kcal/mol |
| GTCTTTTCGAAAGAAGAC (((..(((....)))))) | 31.6 °C | -18.7 kcal/mol |
| GTGAAAGCGAAAGCTCAC (((..(((....)))))) | 47.6 °C | -23.9 kcal/mol |
| GTGAACCGAAAGGTCAC (((.(((....)))))) | 54.9 °C | -27.2 kcal/mol |
| GTGAACGAAAGTTCGCAC ((((((....)))..))) | 51.3 °C | -16.4 kcal/mol |
| GTGAACGGAAACGTCCAC (((.(((....))).))) | 45.1 °C | -31.9 kcal/mol |
| GTGAAGCGAAAGCTCAC (((.(((....)))))) | 56 °C | -26.2 kcal/mol |
| GTGAAGGGAAACCTTCGC (.(((((....))))).) | 50.2 °C | -25.8 kcal/mol |
| GTGAATGCGAAAGCACAC (((..(((....)))))) | 40.7 °C | -14.7 kcal/mol |
| GTGAATGGAAACATTCAC (((((((....))))))) | 56.9 °C | -45.6 kcal/mol |
| GTGAATGGAAACATTTGC (..((((....))))..) | 31.4 °C | -15.5 kcal/mol |
| GTGAATGGAAACGTTCAC (((((.(....).))))) | 47.1 °C | -39.7 kcal/mol |
| GTGACAGGAAACTATCAC ((((.((....)).)))) | 33.2 °C | -19.4 kcal/mol |
| GTGACAGGAAACTGTTGC (..((((....))))..) | 37.3 °C | -20.8 kcal/mol |
| GTGACCGAAAGGTACAC ((((((....))).))) | 49.9 °C | -19.4 kcal/mol |
| GTGACCGAAAGGTCCCAC ((((((....)))..))) | 35.9 °C | -8.57 kcal/mol |

| Sequence | Tm [1] | folding enthalpy [2] |
| --- | --- | --- |
| GTGACCGAAAGGTGCCAC ((((((....)))..))) | 30.2 °C | -12.1 kcal/mol |
| GTGACGCCGAAAGGCCAC (((..(((....)))))) | 45.2 °C | -11.8 kcal/mol |
| GTGACGGGAAACCGCCAC (((.(((....))).))) | 52.2 °C | -42.1 kcal/mol |
| GTGACGGGAAACCGTTGC (..((((....))))..) | 45.4 °C | -17.6 kcal/mol |
| GTGACTGGAAACGGTTAC ((.((.(....).)).)) | 36.9 °C | -8.77 kcal/mol |
| GTGAGACCGAAAGGTCAC (((..(((....)))))) | 50.4 °C | -16.1 kcal/mol |
| GTGAGAGGAAACTCTCAC (((((((....))))))) | 61.7 °C | -41.8 kcal/mol |
| GTGAGAGGAAACTCTTAC ((.((((....)))).)) | 38.2 °C | -30.9 kcal/mol |
| GTGAGCCGAAAGGCCAC (((.(((....)))))) | 64.7 °C | -18.7 kcal/mol |
| GTGAGCCGAAAGGCCCAC (((.(((....))).))) | 55.3 °C | -23.3 kcal/mol |
| GTGAGCGAAAGCTATCAC ((((((....)))..))) | 37.6 °C | -18.3 kcal/mol |
| GTGAGCGAAAGCTCTCAC ((((((....)))..))) | 40.6 °C | -10 kcal/mol |
| GTGAGCGAAAGCTGTCAC ((((((....)))..))) | 40.2 °C | -14.3 kcal/mol |
| GTGAGCGAAAGCTTACAC ((((((....)))..))) | 49 °C | -14 kcal/mol |
| GTGAGCGGAAACGCCCAC (((.(((....))).))) | 51.1 °C | -23.7 kcal/mol |
| GTGAGCGGAAACGCTTGC (..((((....))))..) | 43.8 °C | -16.2 kcal/mol |
| GTGAGGACGAAAGTCCAC (((..(((....)))))) | 47.9 °C | -13.9 kcal/mol |
| GTGAGGCGAAAGCCACAC (((.(((....))).))) | 59.6 °C | -26.5 kcal/mol |
| GTGAGGGCGAAAGCCCAC (((..(((....)))))) | 46.5 °C | -11.6 kcal/mol |
| GTGAGGGGAAACTCTCGC (.(((.(....).))).) | 37.2 °C | -24.9 kcal/mol |
| GTGAGTCGAAAGACCAC (((.(((....)))))) | 53 °C | -33.7 kcal/mol |
| GTGAGTGCGAAAGCACAC (((..(((....)))))) | 48.6 °C | -12.5 kcal/mol |
| GTGAGTGGAAACACTCAC (((((((....))))))) | 66.2 °C | -44 kcal/mol |

| Sequence | Tm [1] | folding enthalpy [2] |
| --- | --- | --- |
| GTGATAACGAAAGTTCAC (((..(((....)))))) | 37.5 °C | -15.1 kcal/mol |
| GTGATAGCGAAAGCTCAC (((..(((....)))))) | 44.9 °C | -18.9 kcal/mol |
| GTGATAGGAAACTGTCAC ((((.((....)).)))) | 45.7 °C | -36.5 kcal/mol |
| GTGATCCCGAAAGGGCAC (((..(((....)))))) | 39.9 °C | -14.4 kcal/mol |
| GTGATCCGAAAGGACAC (((.(((....)))))) | 50.7 °C | -22.5 kcal/mol |
| GTGATCGAAAGATAACAC ((((((....)))..))) | 34.5 °C | -23.6 kcal/mol |
| GTGATCGAAAGATCACAC ((((((....)))..))) | 67.3 °C | -14.1 kcal/mol |
| GTGATCGAAAGATCGCAC ((((((....)))..))) | 51.8 °C | -18.1 kcal/mol |
| GTGATCGAAAGATGCAC ((((((....))).))) | 38.7 °C | -19.6 kcal/mol |
| GTGATGCCGAAAGGCCAC (((..(((....)))))) | 41.6 °C | -13.5 kcal/mol |
| GTGATGCGAAAGCACAC (((.(((....)))))) | 53.5 °C | -25.8 kcal/mol |
| GTGATGGGAAACCATTGC (..((((....))))..) | 33.7 °C | -23.6 kcal/mol |
| GTGATTGGAAACAACCAC (((.(((....))).))) | 37.5 °C | -31.3 kcal/mol |
| GTGATTGGAAACAATCAC (((((((....))))))) | 58.3 °C | -46.9 kcal/mol |
| GTGATTGGAAACAATCGC (.(((((....))))).) | 49.1 °C | -40.7 kcal/mol |
| GTGATTGGAAACAATTGC (..((((....))))..) | 31.3 °C | -20.4 kcal/mol |
| GTGATTGGAAACGATCAC (((((.(....).))))) | 47.9 °C | -44.9 kcal/mol |
| GTGATTTCGAAAGAACAC (((..(((....)))))) | 31.3 °C | -22.9 kcal/mol |
| GTGCACGAAAGTGATCAC ((((((....)))..))) | 37.4 °C | -12.7 kcal/mol |
| GTGCACGAAAGTGTACAC ((((((....)))..))) | 51.8 °C | -17.1 kcal/mol |
| GTGCACGGAAACACGCAC ((((..(....)..)))) | 41.1 °C | -29.2 kcal/mol |
| GTGCACGGAAACGCGCAC ((((.((....)).)))) | 57.7 °C | -49 kcal/mol |
